Test results: ChEMBL document CHEMBL1132592, “Synthesis of novel 2-benzothiopyran and 3-benzothiepin derivatives and their stimulatory effect on bone formation” (J Med Chem, 1999)

Legend:
[1] = molecular target: T1, Alkaline phosphatase, tissue-nonspecific isozyme (Rattus norvegicus) (UniProt P08289); experiment: Effect on alkaline phosphatase activity compared to control in culture of rat bone marrow stromal cells, 10E-5 M concentration; type: tissue-based
T1 sequence (whole entry): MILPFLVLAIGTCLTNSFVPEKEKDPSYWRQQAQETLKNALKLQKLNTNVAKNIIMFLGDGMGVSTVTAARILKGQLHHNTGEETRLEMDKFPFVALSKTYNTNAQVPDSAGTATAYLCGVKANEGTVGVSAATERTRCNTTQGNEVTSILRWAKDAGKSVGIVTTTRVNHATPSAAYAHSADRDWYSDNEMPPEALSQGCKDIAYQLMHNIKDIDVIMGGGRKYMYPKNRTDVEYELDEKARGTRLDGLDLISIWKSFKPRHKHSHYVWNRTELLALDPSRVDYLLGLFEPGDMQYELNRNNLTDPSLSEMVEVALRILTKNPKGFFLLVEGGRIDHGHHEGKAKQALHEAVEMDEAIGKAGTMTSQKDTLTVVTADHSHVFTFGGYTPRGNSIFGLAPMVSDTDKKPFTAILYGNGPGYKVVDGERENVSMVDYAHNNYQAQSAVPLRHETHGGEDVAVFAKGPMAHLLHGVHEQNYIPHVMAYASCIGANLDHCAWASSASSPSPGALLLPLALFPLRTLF
Summary of the method: (§1)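 Rat femoral marrow stromal cells subcultured at 4 × 10^4 cells/well in α-MEM with 15% FBS, ascorbate, 10 mM β-glycerophosphate and 10^-7 M dexamethasone. Compound added day 1 to day 10-14, medium refreshed every other day. Lysate ALP (Lowry method) given as fold of control; n = 5–10; Student's t-test.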

[2] = molecular target: T2, Alkaline phosphatase, tissue-nonspecific isozyme (Mus musculus) (UniProt P09242); experiment: Alkaline phosphatase stimulatory activity of 10E-5 M compound in culture of MC3T3-E1 in presence of 3 ng/mL of BMP
T2 sequence (whole entry): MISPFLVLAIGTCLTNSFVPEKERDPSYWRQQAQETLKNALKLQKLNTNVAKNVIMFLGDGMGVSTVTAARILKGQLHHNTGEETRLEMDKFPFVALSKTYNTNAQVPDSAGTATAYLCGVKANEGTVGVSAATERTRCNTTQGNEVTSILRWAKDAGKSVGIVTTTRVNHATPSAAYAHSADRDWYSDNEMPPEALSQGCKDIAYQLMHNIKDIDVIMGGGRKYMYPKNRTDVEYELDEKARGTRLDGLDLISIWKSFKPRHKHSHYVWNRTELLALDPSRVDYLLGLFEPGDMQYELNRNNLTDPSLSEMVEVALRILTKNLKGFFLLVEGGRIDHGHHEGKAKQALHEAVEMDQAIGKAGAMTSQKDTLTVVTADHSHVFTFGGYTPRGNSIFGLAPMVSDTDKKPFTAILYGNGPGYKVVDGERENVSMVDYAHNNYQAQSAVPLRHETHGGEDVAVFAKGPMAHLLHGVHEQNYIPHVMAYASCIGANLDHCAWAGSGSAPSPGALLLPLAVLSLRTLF
Summary of the method: (§2)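 Mouse osteoblastic MC3T3-E1 cells, 3000 cells/well, grown 3 days in α-MEM with 10% FBS, then switched to α-MEM with 1% FBS plus compound, with or without recombinant Xenopus BMP-4/7 heterodimer (3 ng/mL), for 3 more days. ALP in lysate supernatant read as absorbance at 405 nm; mean ± SE, n = 6; Dunnett's test vs matching control.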

[3] = molecular target: T1, Alkaline phosphatase, tissue-nonspecific isozyme (Rattus norvegicus); experiment: Effect of 10E-7 M compound on alkaline phosphatase activity in culture of rat bone marrow stromal cells
Summary of the method: (§3)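 Femoral marrow stromal cells from 7-week-old male Sprague-Dawley rats. Primary culture 1 week in α-MEM (10 mM HEPES pH 7.0, 15% FBS, 2 mM glutamine, 50 μg/mL ascorbate, 10 mM β-glycerophosphate, 10^-7 M dexamethasone), 37 °C, 5% CO2. Subcultured at 4 × 10^4 cells/well; compound (10 mM stock in EtOH-DMSO 1:1 or DMF) from day 1 to day 10-14, medium changed every other day. Lysate ALP (Lowry method) in nmol/min/well; mean ± SE, n = 5–10.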

[4] = molecular target: T1, Alkaline phosphatase, tissue-nonspecific isozyme (Rattus norvegicus); experiment: Effect of 10E-5 M compound on alkaline phosphatase activity in culture of rat bone marrow stromal cells; type: tissue-based; summary of the method: as §3
[5] = molecular target: T1, Alkaline phosphatase, tissue-nonspecific isozyme (Rattus norvegicus); experiment: Effect of 10E-6 M compound on alkaline phosphatase activity in culture of rat bone marrow stromal cells; summary of the method: as §3
[6] = molecular target: T2, Alkaline phosphatase, tissue-nonspecific isozyme (Mus musculus); experiment: Alkaline phosphatase stimulatory activity of 10E-5 M compound in culture of MC3T3-E1 in absence of BMP; summary of the method: as §2
[7] = molecular target: T2, Alkaline phosphatase, tissue-nonspecific isozyme (Mus musculus); experiment: Alkaline phosphatase stimulatory activity of 10E-6 M compound in culture of MC3T3-E1 in absence of BMP; summary of the method: as §2
[8] = molecular target: T2, Alkaline phosphatase, tissue-nonspecific isozyme (Mus musculus); experiment: Alkaline phosphatase stimulatory activity of 10E-6 M compound in culture of MC3T3-E1 in presence of 3 ng/mL of BMP; summary of the method: as §2
[9] = molecular target: T1, Alkaline phosphatase, tissue-nonspecific isozyme (Rattus norvegicus); experiment: Effect of 10E-7 M compound on alkaline phosphatase activity compared to control in culture of rat bone marrow stromal cells; summary of the method: as §1

| SMILES | ALP activity [1] | further results |
| --- | --- | --- |
| CCOP(=O)(CCNC(=O)[C@H]1Cc2cc3c(cc2C(=O)[C@H](C)S1)OCO3)OCC | 1.1 |  |
| CCOP(=O)(Cc1ccc(NC(=O)[C@@H]2Cc3cc4c(cc3C(=O)[C@@H](C)S2)OCO4)cc1)OCC |  | ALP activity [2]: 0.131; ALP activity [3]: 166; ALP activity [4]: 566; ALP activity [5]: 160; ALP activity [6]: 0.115 |
| CCOP(=O)(Cc1ccc(NC(=O)[C@@H]2SCC(=O)c3cc(C4CCCCC4)ccc32)cc1)OCC | 2.4 |  |
| CCOP(=O)(Cc1cccc(NC(=O)[C@H]2Cc3cc4c(cc3C(=O)[C@H](C)S2)OCO4)c1)OCC | 1.8 |  |
| Cc1cc2c(cc1C)[C@H](C(=O)Nc1cccnc1)SCC2=O | 1.3 |  |
| CCOP(=O)(CCc1ccc(NC(=O)[C@H]2Cc3cc4c(cc3C(=O)[C@H](C)S2)OCO4)cc1)OCC | 1.9 |  |
| CCOP(=O)(OCC)c1ccc(NC(=O)[C@H]2Cc3cc(OC)c(OC)cc3C(=O)CS2)cc1 | 2.6 |  |
| CCOP(=O)(Cc1ccc(NC(=O)C2Cc3cc4c(cc3C(=O)C(C)S2)OCO4)cc1)OCC (racemic) |  | ALP activity [2]: 0.221; ALP activity [3]: 185; ALP activity [4]: 1210; ALP activity [5]: 411; ALP activity [7]: 0.133; ALP activity [6]: 0.178; ALP activity [8]: 0.162 |
| CCOP(=O)(OCC)c1ccc(NC(=O)[C@@H]2SCC(=O)c3cc4c(cc32)CCC4)cc1 | 1.1 |  |
| CCOP(=O)(Cc1ccc(NC(=O)[C@H]2Cc3cc4c(cc3C(=O)CS2)OCO4)cc1)OCC | 2.9 |  |
| CC1COP(=O)(Cc2ccc(NC(=O)[C@H]3Cc4cc5c(cc4C(=O)[C@H](C)S3)OCO5)cc2)OC1 (stereo not given in full) | 3 |  |
| COc1cc2c(cc1OC)[C@H](C(=O)Nc1ccc(Cl)cc1)SCC2=O | 1.3 |  |
| CCOP(=O)(Cc1ccc(NC(=O)[C@H]2Cc3cc(OC)c(OC)cc3C(=O)[C@H](C)S2)cc1)OCC | 2.3 |  |
| CCOP(=O)(Cc1ccc(NC(=O)[C@H]2Cc3cc4c(cc3C(=O)[C@H](C(C)C)S2)OCO4)cc1)OCC | 3.3 |  |
| CCCCOP(=O)(Cc1ccc(NC(=O)C2SCC(=O)c3cc(C4CCCCC4)ccc32)cc1)OCCCC (stereo not given) |  | ALP activity [9]: 1.7 |
| CCOP(=O)(Cc1ccc(NC(=O)[C@H]2Cc3ccc(C)cc3C(=O)[C@H](C)S2)cc1)OCC | 1.7 |  |
| CCOP(=O)(OCC)c1ccc(NC(=O)[C@H]2Cc3cc(C)c(C)cc3C(=O)CS2)cc1 | 2.2 |  |
| CCOP(=O)(Cc1ccc(NC(=O)[C@@H]2SCC(=O)c3cc(CC4CCCCC4)ccc32)cc1)OCC | 2 |  |
| Cc1cc2c(cc1C)[C@H](C(=O)Nc1cnccn1)SCC2=O | 1.3 |  |
| COc1cc2c(cc1OC)C(=O)CS[C@@H](C(=O)Nc1ccc(CP3(=O)OCC(C)CO3)cc1)C2 (stereo not given in full) | 2.7 |  |
| CCOP(=O)(Cc1ccc(NC(=O)[C@H]2Cc3ccccc3C(=O)CS2)cc1)OCC | 1.5 |  |
| CC(C)OP(=O)(Cc1ccc(NC(=O)C2SCC(=O)c3cc(C4CCCCC4)ccc32)cc1)OC(C)C (stereo not given) |  | ALP activity [9]: 2 |
| CCOP(=O)(Cc1ccc(NC(=O)[C@H]2Cc3cc(OC)c(OC)cc3C(=O)[C@H](CC)S2)cc1)OCC | 1.5 |  |
| CCOP(=O)(Cc1ccc(NC(=O)[C@H]2Cc3cc(OC)c(OC)cc3C(=O)CS2)cc1)OCC |  | ALP activity [2]: 0.199; ALP activity [6]: 0.164 |
| CCOP(=O)(Cc1ccc(NC(=O)[C@H]2Cc3cc(OC)c(OC)cc3C(=O)[C@H](C(C)C)S2)cc1)OCC | 1.4 |  |
| Cc1ccc(NC(=O)[C@@H]2SCC(=O)c3cc(C4CCCCC4)ccc32)cc1 | 1.7 |  |
| C[C@@H]1S[C@@H](C(=O)Nc2nc(-c3ccccc3)cs2)c2cc3c(cc2C1=O)OCO3 | 1.3 |  |
| CCOP(=O)(Cc1ccccc1NC(=O)[C@H]1Cc2cc3c(cc2C(=O)[C@H](C)S1)OCO3)OCC | 1.1 |  |

| SMILES | ALP activity [1] | further results |
| --- | --- | --- |
| CCOP(=O)(Cc1ccc(NC(=O)[C@@H]2S[C@@H](C)C(=O)c3cc4c(cc32)OCO4)cc1)OCC | 1.2 |  |
| O=C1CS[C@@H](C(=O)Nc2ccc(Cl)cc2)c2cc3c(cc21)CCC3 | 1.3 |  |
| CCOP(=O)(Cc1ccc(NC(=O)[C@@H]2SCC(=O)c3cc4c(cc32)OCO4)cc1)OCC | 1.2 |  |
| COP(=O)(Cc1ccc(NC(=O)C2SCC(=O)c3cc(C4CCCCC4)ccc32)cc1)OC (stereo not given) |  | ALP activity [9]: 1.7 |
| CCOP(=O)(Cc1ccc(NC(=O)[C@H]2Cc3ccc(C)cc3C(=O)[C@H](c3ccccc3)S2)cc1)OCC | 1.2 |  |
| COc1cc2c(cc1OC)C(=O)CS[C@@H](C(=O)Nc1ccc(CP3(=O)OCCCCO3)cc1)C2 | 2.8 |  |
| CCOP(=O)(OCC)c1ccc(NC(=O)C2SCC(=O)c3cc(C4CCCCC4)ccc32)cc1 (stereo not given) |  | ALP activity [9]: 1.6 |
| CCCOP(=O)(OCCC)c1ccc(NC(=O)C2SCC(=O)c3cc(C4CCCCC4)ccc32)cc1 (stereo not given) |  | ALP activity [9]: 1.5 |
| CCOP(=O)(OCC)c1ccc(NC(=O)[C@H]2Cc3cc4c(cc3C(=O)[C@H](C)S2)OCO4)cc1 | 1.8 |  |
| CC(C)OP(=O)(Cc1ccc(NC(=O)[C@H]2Cc3cc4c(cc3C(=O)[C@H](C)S2)OCO4)cc1)OC(C)C | 3.9 |  |
| CCOP(=O)(Cc1ccc(NC(=O)[C@H]2Cc3cc4c(cc3C(=O)[C@H](CC)S2)OCO4)cc1)OCC | 4.6 |  |
| CCOP(=O)(CCc1ccc(NC(=O)C2SCC(=O)c3cc(C4CCCCC4)ccc32)cc1)OCC (stereo not given) |  | ALP activity [9]: 1.5 |
| CCOP(=O)(Cc1ccc(NC(=O)[C@@H]2SCC(=O)c3cc(OC)c(OC)cc32)cc1)OCC | 2.5 |  |
| CCOP(=O)(Cc1ccc(NC(=O)[C@H]2Cc3cc4c(cc3C(=O)CS2)OCCO4)cc1)OCC | 1.2 |  |
| COP(=O)(Cc1ccc(NC(=O)[C@H]2Cc3cc4c(cc3C(=O)[C@H](C)S2)OCO4)cc1)OC | 7.2 |  |
| CCOP(=O)(Cc1ccc(NC(=O)[C@H]2Cc3ccc(Cl)cc3C(=O)CS2)cc1)OCC | 1.1 |  |
| CCOc1ccc(OCC)c(NC(=O)[C@@H]2SCC(=O)c3cc(C4CCCCC4)ccc32)c1 | 2.3 |  |
| CCOP(=O)(OCC)c1ccc(NC(=O)[C@@H]2SCC(=O)c3cc(C)c(C)cc32)cc1 | 1.5 |  |
| CCOP(=O)(Cc1ccc(NC(=O)C2Cc3cc(OC)c(OC)cc3C(=O)CS2)cc1)OCC (racemic) |  | ALP activity [2]: 0.169; ALP activity [4]: 1910; ALP activity [6]: 0.143 |
| O=C1CS[C@@H](C(=O)Nc2ccc(Cl)cc2)c2ccc(C3CCCCC3)cc21 | 2 |  |
| CCOP(=O)(Cc1ccc(NC(=O)[C@@H]2SCC(=O)c3cc(C)c(C)cc32)cc1)OCC | 1.5 |  |
| CCOP(=O)(Cc1ccc(NC(=O)[C@@H]2Cc3cc(OC)c(OC)cc3C(=O)CS2)cc1)OCC |  | ALP activity [2]: 0.131; ALP activity [4]: 770; ALP activity [6]: 0.12 |
| CCOP(=O)(Cc1ccc(NC(=O)[C@H]2Cc3ccc(C)cc3C(=O)CS2)cc1)OCC | 1.1 |  |
| CCOP(=O)(Cc1ccc(NC(=O)[C@@H]2SCC(=O)c3cc(-c4ccc(Cl)cc4)ccc32)cc1)OCC | 1.7 |  |
| COP(=O)(OC)c1ccc(NC(=O)C2SCC(=O)c3cc(C4CCCCC4)ccc32)cc1 (stereo not given) |  | ALP activity [9]: 1.5 |
| CC(C)Oc1ccc2c(=O)c(-c3ccccc3)coc2c1 | 1.6 |  |
| CCOP(=O)(Cc1ccccc1NC(=O)C1SCC(=O)c2cc(C3CCCCC3)ccc21)OCC (stereo not given) |  | ALP activity [9]: 1.5 |
